# Source: ChEMBL document CHEMBL4689842, “EUbOPEN Chemogenomics Library wave 1” (2021)
# System: Fibroblast
# Assay: Multiplex assay against human fibroblast
# Type: toxicity, cell-based
# Summary of the method: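 Per cents of healthy-nucleus cells form the tubulin, mitochondrial-mass and membrane-permeability phenotype values. Live cells were stained at seeding with Hoechst33342, BioTracker Green Microtubule Cytoskeleton Dye, MitoTracker Red and Annexin V Alexa Fluor 680. After compound addition they were imaged on a CQ1 microscope at 37°C and 5% CO2, and CellPathfinder machine-learning gating split them into Hoechst high-intensity objects or normal cells, normal cells into healthy, pyknosed or fragmented nuclei, and pyknosed cells into mitotic or apoptotic.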
# [1] = 12 h, 1 µM, compound concentration 1 uM, replicate 1
# [2] = 12 h, 1 µM, compound concentration 1 uM, replicate 2
# [3] = 12 h, 10 µM, compound concentration 10 uM, replicate 1
# [4] = 12 h, 10 µM, compound concentration 10 uM, replicate 2
# [5] = 24 h, 1 µM, compound concentration 1 uM, replicate 1
# [6] = 24 h, 1 µM, compound concentration 1 uM, replicate 2
# [7] = 24 h, 10 µM, compound concentration 10 uM, replicate 1
# [8] = 24 h, 10 µM, compound concentration 10 uM, replicate 2
structure (smiles),measurement,setting,value
O=C(Nc1cccnn1)N1CCC(=Cc2cccc(Oc3ccc(C(F)(F)F)cn3)c2)CC1,Population Apoptotic (%),[1],59%
same,Population Fragmented Nuclei (%),[1],24%
same,Population Healthy Nuclei (%),[1],56%
same,Population Hoechst High Intensity Objects (%),[1],10%
same,Population Membrane Permeable-Phenotype (%),[1],20%
same,Population Mitochondria Different-Phenotype (%),[1],10%
same,Population Normal (%),[1],89%
same,Population Pyknosed Nuclei (%),[1],18%
same,Population Tubulin-Different-Phenotype (%),[1],28%
same,Total Cell Count,[1],217
same,Population Apoptotic (%),[2],60%
same,Population Fragmented Nuclei (%),[2],71%
same,Population Healthy Nuclei (%),[2],17%
same,Population Hoechst High Intensity Objects (%),[2],44%
same,Population Membrane Permeable-Phenotype (%),[2],25%
same,Population Mitochondria Different-Phenotype (%),[2],0%
same,Population Mitotic Cells (%),[2],40%
same,Population Normal (%),[2],55%
same,Population Pyknosed Nuclei (%),[2],10%
same,Population Tubulin-Different-Phenotype (%),[2],25%
same,Total Cell Count,[2],83
same,Population Apoptotic (%),[3],73%
same,Population Fragmented Nuclei (%),[3],34%
same,Population Healthy Nuclei (%),[3],52%
same,Population Hoechst High Intensity Objects (%),[3],14%
same,Population Membrane Permeable-Phenotype (%),[3],6%
same,Population Mitochondria Different-Phenotype (%),[3],5%
same,Population Mitotic Cells (%),[3],26%
same,Population Normal (%),[3],85%
same,Population Pyknosed Nuclei (%),[3],13%
same,Population Tubulin-Different-Phenotype (%),[3],7%
same,Total Cell Count,[3],170
same,Population Apoptotic (%),[4],25%
same,Population Fragmented Nuclei (%),[4],50%
same,Population Healthy Nuclei (%),[4],37%
same,Population Hoechst High Intensity Objects (%),[4],24%
same,Population Membrane Permeable-Phenotype (%),[4],12%
same,Population Mitochondria Different-Phenotype (%),[4],12%
same,Population Mitotic Cells (%),[4],75%
same,Population Normal (%),[4],75%
same,Population Pyknosed Nuclei (%),[4],12%
same,Population Tubulin-Different-Phenotype (%),[4],4%
same,Total Cell Count,[4],85
same,Population Apoptotic (%),[5],72%
same,Population Fragmented Nuclei (%),[5],28%
same,Population Healthy Nuclei (%),[5],58%
same,Population Hoechst High Intensity Objects (%),[5],6%
same,Population Membrane Permeable-Phenotype (%),[5],9%
same,Population Mitochondria Different-Phenotype (%),[5],12%
same,Population Mitotic Cells (%),[5],27%
same,Population Normal (%),[5],93%
same,Population Pyknosed Nuclei (%),[5],13%
same,Population Tubulin-Different-Phenotype (%),[5],27%
same,Total Cell Count,[5],238
same,Population Apoptotic (%),[6],60%
same,Population Fragmented Nuclei (%),[6],60%
same,Population Healthy Nuclei (%),[6],28%
same,Population Hoechst High Intensity Objects (%),[6],42%
same,Population Membrane Permeable-Phenotype (%),[6],23%
same,Population Mitochondria Different-Phenotype (%),[6],23%
same,Population Mitotic Cells (%),[6],40%
same,Population Normal (%),[6],57%
same,Population Pyknosed Nuclei (%),[6],11%
same,Population Tubulin-Different-Phenotype (%),[6],38%
same,Total Cell Count,[6],78
same,Population Apoptotic (%),[7],65%
same,Population Fragmented Nuclei (%),[7],28%
same,Population Healthy Nuclei (%),[7],57%
same,Population Hoechst High Intensity Objects (%),[7],18%
same,Population Membrane Permeable-Phenotype (%),[7],1%
same,Population Mitochondria Different-Phenotype (%),[7],2%
same,Population Mitotic Cells (%),[7],35%
same,Population Normal (%),[7],81%
same,Population Pyknosed Nuclei (%),[7],13%
same,Population Tubulin-Different-Phenotype (%),[7],2%
same,Total Cell Count,[7],179
same,Population Apoptotic (%),[8],33%
same,Population Fragmented Nuclei (%),[8],51%
same,Population Healthy Nuclei (%),[8],38%
same,Population Hoechst High Intensity Objects (%),[8],23%
same,Population Membrane Permeable-Phenotype (%),[8],12%
same,Population Mitochondria Different-Phenotype (%),[8],8%
same,Population Mitotic Cells (%),[8],66%
same,Population Normal (%),[8],76%
same,Population Pyknosed Nuclei (%),[8],9%
same,Population Tubulin-Different-Phenotype (%),[8],20%
same,Total Cell Count,[8],81
COc1cc2ncnc(Nc3ccc(F)c(Cl)c3)c2cc1NC(=O)/C=C/CN1CCCCC1 [DACOMITINIB ANHYDROUS],Population Apoptotic (%),[1],72%
same,Population Fragmented Nuclei (%),[1],33%
same,Population Healthy Nuclei (%),[1],52%
same,Population Hoechst High Intensity Objects (%),[1],17%
same,Population Membrane Permeable-Phenotype (%),[1],6%
same,Population Mitochondria Different-Phenotype (%),[1],8%
same,Population Mitotic Cells (%),[1],27%
same,Population Normal (%),[1],82%
same,Population Pyknosed Nuclei (%),[1],14%
same,Population Tubulin-Different-Phenotype (%),[1],46%
same,Total Cell Count,[1],248
same,Population Apoptotic (%),[2],66%
same,Population Fragmented Nuclei (%),[2],56%
same,Population Healthy Nuclei (%),[2],36%
same,Population Hoechst High Intensity Objects (%),[2],57%
same,Population Membrane Permeable-Phenotype (%),[2],12%
same,Population Mitochondria Different-Phenotype (%),[2],25%
same,Population Mitotic Cells (%),[2],33%
same,Population Normal (%),[2],42%
same,Population Pyknosed Nuclei (%),[2],6%
same,Population Tubulin-Different-Phenotype (%),[2],25%
same,Total Cell Count,[2],103
same,Population Apoptotic (%),[3],58%
same,Population Fragmented Nuclei (%),[3],30%
same,Population Healthy Nuclei (%),[3],53%
same,Population Hoechst High Intensity Objects (%),[3],14%
same,Population Membrane Permeable-Phenotype (%),[3],7%
same,Population Mitochondria Different-Phenotype (%),[3],3%
same,Population Mitotic Cells (%),[3],41%
same,Population Normal (%),[3],85%
same,Population Pyknosed Nuclei (%),[3],15%
same,Population Tubulin-Different-Phenotype (%),[3],7%
same,Total Cell Count,[3],214
same,Population Apoptotic (%),[4],28%
same,Population Fragmented Nuclei (%),[4],47%
same,Population Healthy Nuclei (%),[4],40%
same,Population Hoechst High Intensity Objects (%),[4],35%
same,Population Membrane Permeable-Phenotype (%),[4],20%
same,Population Mitochondria Different-Phenotype (%),[4],16%
same,Population Mitotic Cells (%),[4],71%
same,Population Normal (%),[4],64%
same,Population Pyknosed Nuclei (%),[4],11%
same,Population Tubulin-Different-Phenotype (%),[4],16%
same,Total Cell Count,[4],94
same,Population Apoptotic (%),[5],72%
same,Population Fragmented Nuclei (%),[5],28%
same,Population Healthy Nuclei (%),[5],54%
same,Population Hoechst High Intensity Objects (%),[5],30%
same,Population Mitochondria Different-Phenotype (%),[5],22%
same,Population Mitotic Cells (%),[5],28%
same,Population Normal (%),[5],69%
same,Population Pyknosed Nuclei (%),[5],17%
same,Population Tubulin-Different-Phenotype (%),[5],46%
same,Total Cell Count,[5],210
same,Population Apoptotic (%),[6],100%
same,Population Fragmented Nuclei (%),[6],51%
same,Population Healthy Nuclei (%),[6],40%
same,Population Hoechst High Intensity Objects (%),[6],57%
same,Population Membrane Permeable-Phenotype (%),[6],5%
same,Population Mitochondria Different-Phenotype (%),[6],16%
same,Population Mitotic Cells (%),[6],0%
same,Population Normal (%),[6],42%
same,Population Pyknosed Nuclei (%),[6],8%
same,Population Tubulin-Different-Phenotype (%),[6],16%
same,Total Cell Count,[6],106
same,Population Apoptotic (%),[7],58%
same,Population Fragmented Nuclei (%),[7],32%
same,Population Healthy Nuclei (%),[7],50%
same,Population Hoechst High Intensity Objects (%),[7],18%
same,Population Membrane Permeable-Phenotype (%),[7],6%
same,Population Mitochondria Different-Phenotype (%),[7],2%
same,Population Mitotic Cells (%),[7],41%
same,Population Normal (%),[7],81%
same,Population Pyknosed Nuclei (%),[7],17%
same,Population Tubulin-Different-Phenotype (%),[7],3%
same,Total Cell Count,[7],249
same,Population Apoptotic (%),[8],33%
same,Population Fragmented Nuclei (%),[8],53%
same,Population Healthy Nuclei (%),[8],36%
same,Population Hoechst High Intensity Objects (%),[8],30%
same,Population Membrane Permeable-Phenotype (%),[8],21%
same,Population Mitochondria Different-Phenotype (%),[8],13%
same,Population Mitotic Cells (%),[8],66%
same,Population Normal (%),[8],69%
same,Population Pyknosed Nuclei (%),[8],9%
same,Population Tubulin-Different-Phenotype (%),[8],17%
same,Total Cell Count,[8],91
